In brackets after ≈: the same amount, converted by molar mass. Activity calls are given as the source filed them. No cut-off for these calls is given here.

Consider nine compounds from ChEMBL document CHEMBL4330137, “Synthesis and antimicrobial activities of N6-hydroxyagelasine analogs and revision of the structure of ageloximes” (Bioorg Med Chem, 2019).

Assay [1] has as its system Mycobacterium tuberculosis. Briefly: Antitubercular activity against Mycobacterium tuberculosis H37Rv by LORA. The assay is classed as functional.
In assay [2] the test system is Mycobacterium tuberculosis. Description: Antitubercular activity against Mycobacterium tuberculosis H37Rv by MABA. The assay is classed as functional. In general terms: The colour change of resazurin is a common sign of viable cells or microbes.
Assay [3] relates to Pseudomonas aeruginosa. Description: Antibiofilm activity against Pseudomonas aeruginosa CUCG 56489 up to 1000 uM by safranin staining based assay. The assay is classed as functional, organism-based.
The test system of assay [4] is Escherichia coli. Description: Antibacterial activity against Escherichia coli ATCC 8739 after 17 hrs by resazurin dye based fluorimetric assay. To be noted: ATCC 8739, ATCC 8739, 17 h. The assay is classed as functional, organism-based. In a few lines: (§1)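 Bacteria grown in Mueller Hinton broth; 5 × 10³ CFU/mL inoculum with compound at 64, 16, 4, 1 and 0.25 µM (DMSO final <1%), 37 °C for 17 h. Resazurin added, fluorescence read after 0.5 h (ex 550/em 590 nm). Growth normalised to untreated (100%) and medium-only (0%) wells; IC50 calculated.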

Assay [5] is described as follows: Cytotoxicity against human MRC5 SV2 cells after 3 days by resazurin dye based fluorescence assay. The conditions noted are these: MRC-5 SV2, 72 h. The assay is classed as cell-based. The procedure, abridged:
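MRC-5SV2 fibroblasts in MEM with L-glutamine, NaHCO3, 5% inactivated FCS; 5 × 10³ inoculum with compound at 64–0.25 µM (4-fold steps, DMSO <1%), 37 °C, 5% CO2, 3 days. Resazurin added, fluorescence after 4 h (ex 550/em 590 nm). Viability relative to untreated and medium controls; IC50 calculated.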

The subject of a further assay is Trypanosoma cruzi. Briefly: Antitrypanosomal activity against beta-galactosidase expressing nifurtimox-sensitive Trypanosoma cruzi Tulahuen CL2 infected in human MRC5 SV2 cells assessed as reduction in parasite burden after 168 hrs by CPRG and Nonidet based spectrophotometric analysis. It counts as functional, organism-based. To be noted: Tulahuen CL2, MRC-5 SV2, 168 h. The procedure, abridged: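 MRC-5 cells (4·10³/well) plus 4·10⁴ parasites per well with compound at 64–0.25 µM, 37 °C, 5% CO2 for 7 days. CPRG/Nonidet in PBS added; absorbance at 540 nm after 4 h. Percent burden reduction versus untreated-infected and uninfected controls; IC50 calculated.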

For a further assay, the system named is Trypanosoma brucei. Description: Antitrypanosomal activity against suramin-sensitive Trypanosoma brucei Squib 427 assessed as parasite growth inhibition after 72 hrs by resazurin assay. The conditions noted are these: Squib 427, 72 h. The assay is classed as functional, organism-based. The procedure, abridged: (§2)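 Bloodstream parasites in HMI-9 with 10% inactivated FCS; 1.5 × 10³ (T. brucei) or 4 × 10³ (T. rhodesiense) per well, compound 64–0.25 µM, 37 °C, 5% CO2, 3 days. Resazurin (50 µg/mL) added; fluorescence read after 24 h (T. brucei) or 6 h (T. rhodesiense), ex 550/em 590 nm. IC50 from % growth inhibition.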

The test system of assay [6] is Staphylococcus epidermidis. Description: Antibiofilm activity against Staphylococcus epidermidis ATCC 35984 up to 1000 uM by safranin staining based assay. It counts as functional, organism-based.
In assay [7] the test system is Trypanosoma brucei rhodesiense. Briefly: Antitrypanosomal activity against Trypanosoma brucei rhodesiense STIB 900 assessed as parasite growth inhibition after 72 hrs by resazurin assay. The assay is classed as functional, organism-based. The conditions noted are these: STIB 900, 72 h. In a few lines:
as §2

Another assay concerns Staphylococcus aureus. Description: Antibacterial activity against Staphylococcus aureus ATCC 6538 after 17 hrs by resazurin dye based fluorimetric assay. It counts as functional, organism-based. The conditions noted are these: ATCC 6538, 17 h. In a few lines:
as §1

Assay [8] has as its system Escherichia coli. Description: Antibiofilm activity against Escherichia coli clinical isolates at 1 mM by safranin staining based assay relative to control. The assay is classed as functional.
A further assay concerns Candida albicans. Description: Antifungal activity against azole-resistant Candida albicans after 24 hrs by resazurin dye based fluorimetric assay. It counts as functional, organism-based. The procedure, abridged:
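Inoculum 5 × 10³ CFU/mL in RPMI-1640 with Mops buffer and glucose. Tested at 64, 16, 4, 1 and 0.25 µM from DMSO stocks, final DMSO <1%. Incubated 24 h at 37 °C, then resazurin added and fluorescence read after 0.5 h (ex 550/em 590 nm). Growth normalized to untreated (100%) and medium-only (0%) wells; IC50 calculated. Flucytosine positive control.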

The test system of another assay is Leishmania infantum. Description: Antileishmanial activity against amastigote stage of Leishmania infantum MHOM/MA(BE)/67 infected in mouse primary peritoneal macrophages assessed as decrease in parasite burden after 5 days by Giemsa staining-based microscopic method. It counts as functional, organism-based. To be noted: MHOM/MA(BE)/67, 120 h. In a few lines: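 Amastigotes purified from infected hamster spleen; starch-stimulated mouse peritoneal macrophages (3·10⁴/well) infected with 4.5·10⁵ parasites in supplemented RPMI-1640. Compound (64–0.25 µM) added 2 h post-infection; 5 days, 37 °C, 5% CO2. Amastigotes per macrophage counted microscopically after 10% Giemsa staining; % burden reduction versus controls, IC50 calculated.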

The test system of assay [9] is Staphylococcus epidermidis. Description: Antibiofilm activity against Staphylococcus epidermidis ATCC 35984 at 125 uM by safranin staining based assay relative to control. The assay is classed as functional.
Assay [10] has as its system Escherichia coli. Briefly: Growth inhibition of Escherichia coli clinical isolates at 500 uM. To be noted: read-out: GI. It counts as functional.
Assay [11] deals with Escherichia coli. Briefly: Antibiofilm activity against Escherichia coli clinical isolates at 500 uM by safranin staining based assay relative to control. The assay is classed as functional.
The subject of assay [12] is Staphylococcus epidermidis. Briefly: Growth inhibition of Staphylococcus epidermidis ATCC 35984. The assay is classed as functional, organism-based.
Assay [13] concerns Pseudomonas aeruginosa. Briefly: Antibiofilm activity against Pseudomonas aeruginosa CUCG 56489 at 250 uM by safranin staining based assay relative to control. It counts as functional.

`NNC(=O)c1ccncc1` [ISONIAZID]: the minimum inhibitory concentration (MIC) was more than 128 µg/mL in assay [1] and 0.48 µg/mL (≈ 3.5 µM) in [2].
With `CC(C)=CCC/C(C)=C/C[n+]1cn(C)c2nc[nH]/c(=N\O)c21.[Br-]`, the outcome (with Pseudomonas aeruginosa [3]; in assay [6]) was inactive. The IC50 in the assay with Escherichia coli [4] was more than 64000 nM; in assay [5], more than 64000 nM; in the assay with Trypanosoma cruzi, 11500 nM; in the assay on Trypanosoma brucei, 28000 nM; in assay [7], 8060 nM; in the assay with Staphylococcus aureus, more than 64000 nM. Moreover, the 50% inhibitory concentration (IC50) in the assay on Candida albicans is more than 64000 nM; in the assay with Leishmania infantum it was 20300 nM. Also, the MIC in assay [1] and in assay [2] was more than 50 µg/mL throughout. For the same compound, the Activity with Escherichia coli [8] was 50%.
`Cc1ccc(C(=O)Nc2ccc(S(=O)(=O)O)c3cc(S(=O)(=O)O)cc(S(=O)(=O)O)c23)cc1NC(=O)c1cccc(NC(=O)Nc2cccc(C(=O)Nc3cc(C(=O)Nc4ccc(S(=O)(=O)O)c5cc(S(=O)(=O)O)cc(S(=O)(=O)O)c45)ccc3C)c2)c1` [SURAMIN]: the half-inhibitory concentration (IC50) came out at 20 nM in the assay on Trypanosoma brucei and 30 nM in [7].
With `O=C(Cn1ccnc1[N+](=O)[O-])NCc1ccccc1` [BENZNIDAZOLE], in the assay on Trypanosoma cruzi, the IC50 came out at 2690 nM.
For `CC(C)=CCC/C(C)=C/CC/C(C)=C/CC/C(C)=C/C[n+]1cn(C)c2nc[nH]/c(=N\O)c21.[Br-]`, the half-maximal inhibitory concentration (IC50) was more than 64000 nM with Escherichia coli [4]; 1900 nM in assay [5]; 125000 nM in assay [12]; 540 nM in the assay on Trypanosoma cruzi; 2010 nM in the assay on Trypanosoma brucei; 500 nM in assay [7]. For the same compound, the values for the IC50 in the assay with Staphylococcus aureus, in the assay with Candida albicans and with Leishmania infantum were 1890 nM, 2000 nM and 2160 nM, respectively. In addition, the Activity is on record as 90% in assay [9], 70% in the assay with Escherichia coli [11] and 40 - 50% in the assay with Pseudomonas aeruginosa [13]. In addition, the inhibition of growth at 500 µM with Escherichia coli [10] is 20%. Besides, the minimal inhibitory concentration (MIC) in [1] stood at 15.3 µg/mL; in assay [2], 11.3 µg/mL.
For the compound `CCCCCCCCCCCCCCCCOP(=O)([O-])OCC[N+](C)(C)C` [MILTEFOSINE], the IC50 with Leishmania infantum came to 11800 nM.
In assay [5], `CC/C(=C(\c1ccccc1)c1ccc(OCCN(C)C)cc1)c1ccccc1` [TAMOXIFEN] came in with a concentration for half-maximal inhibition (IC50) of 11200 nM.
In turn, `Nc1nc(=O)[nH]cc1F` [FLUCYTOSINE] registered an IC50 with Candida albicans of 410 nM.
`C[C@H]1c2cccc(O)c2C(=O)C2=C(O)[C@]3(O)C(=O)C(C(N)=O)=C(O)[C@@H](N(C)C)[C@@H]3[C@@H](O)[C@@H]21` [DOXYCYCLINE]: the 50% inhibitory concentration (IC50) was found to be 580 nM with Escherichia coli [4] and 30 nM in the assay on Staphylococcus aureus.

As a reminder, the MIC is the lowest concentration that inhibits growth of the organism. Low readings indicate a more susceptible organism, high ones a less susceptible organism. A word on the IC50: it is the midpoint of a concentration-inhibition curve.
